# Screening data as filed in PubChem.
# Rad51 HR inh = human RAD51 strand exchange inhibitors, primary screen, biochemical, fluorescence | AID 1385, 2008 | hRad51 DNA strand exchange, fluorescence dequenching | actives 0.085% (n = 200,000) | inhibition, % at 10 µM | DNA repair protein RAD51 homolog 1 (Homo sapiens), Q06609;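 active means inhibition above 40% at the single screening dose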;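 further: 0% = DMSO control wells and 100% = blanks with heterologous ssDNA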
#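 material = hRad51 filaments on single-stranded DNA | reagent = Donor/quencher-labelled 47-bp dsDNA substrate | compound = 10 µM final, single point | schedule = strand-exchange reaction 15 min at room temperature | measured by = fluorescein emission 520 nm, excitation 485 nm | read-out basis = % inhibition versus plate control and blank means | benchmarks = plate controls and plate blanks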
# Mdm2 ligase inh = MDM2-luciferase reporter signal enhancers, primary screen, MDM2 E3 ligase inhibitor project, cell-based, luminescence, 1536-well. cell-based MDM2 ubiquitination luciferase reporter, 2 h; 0 = plate control, 100 = twice control, blank-subtracted. AID 1230, 2008. signal enhancement, % at 5 µM. actives 0.11% (n = 210,000);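 active means signal enhancement of 30% or more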;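 further: luminescence tracks abundance of the self-degrading MDM2-luciferase fusion protein; higher signal means inhibition of MDM2 E3 ligase activity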
# Target sequence (Q00987 whole entry, looked up, the tested form may be a part): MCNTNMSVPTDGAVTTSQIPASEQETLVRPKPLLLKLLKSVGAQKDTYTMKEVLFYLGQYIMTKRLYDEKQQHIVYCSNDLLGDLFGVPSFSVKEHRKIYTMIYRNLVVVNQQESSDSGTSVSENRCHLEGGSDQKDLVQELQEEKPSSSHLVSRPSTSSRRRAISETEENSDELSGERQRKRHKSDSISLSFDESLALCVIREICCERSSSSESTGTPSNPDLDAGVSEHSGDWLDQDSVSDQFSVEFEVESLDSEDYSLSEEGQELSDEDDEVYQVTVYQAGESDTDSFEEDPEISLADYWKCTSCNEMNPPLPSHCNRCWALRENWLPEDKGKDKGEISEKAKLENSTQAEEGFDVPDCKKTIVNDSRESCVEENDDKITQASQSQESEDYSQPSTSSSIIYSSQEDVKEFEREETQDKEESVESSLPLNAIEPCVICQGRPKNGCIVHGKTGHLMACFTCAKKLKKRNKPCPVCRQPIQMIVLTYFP
#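 Material: Stable MDM2–luciferase fusion reporter cells | Amount: 2000 cells seeded into each well | Dosing: One concentration, 5 µM, with 0.2% DMSO | Incubation: 4 h cell settling then 2 h compound exposure, 37 °C | Measured by: Luciferase luminescence | Read-out basis: % enhancement relative to plate controls after blank subtraction | Benchmarks: Control and blank well means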
# TbHK1 inh = Trypanosoma brucei hexokinase 1 inhibitors, primary screen, biochemical, G6PDH-coupled NADH absorbance, MLSCN library | recombinant TbHK1, G6PDH-coupled NADH A340 | hexokinase 1 [Trypanosoma brucei] | actives 0.11% (n = 220,000) | inhibition, % at 10 µM | AID 1430, 2008;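 active means inhibition of 50% or more in the single-dose primary screen; inactive means inhibition below 50%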
# p47phox inh = p47phox/p22phox peptide binding inhibitors, primary screen, biochemical, uHTS, NADPH oxidase regulatory subunit | fluorescence polarization, 2 h | inhibition, % at 24.7 µM | Neutrophil cytosol factor 1 (Homo sapiens), P14598 | actives 0.53% (n = 220,000);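 active means inhibition above about 30%, limit read from the data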;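 further: 0% = p47phox with labelled peptide and 100% = labelled peptide alone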
# Starred values were filed as active, the others as inactive; . = no result shown; + = active, no number. Rows were chosen to be rich in hits. Some 0.75% of all compounds tested hit in one or more screens of this group.
SMILES,Rad51 HR inh,Mdm2 ligase inh,TbHK1 inh,p47phox inh
COc1ccc(/C=N/NC(=O)c2nn(-c3ccc(C)c(C)c3)c(=O)c3ccccc23)cc1,.,-9,-15,+
CCOC(=O)c1c(C)[nH]c(C(=O)NCc2ccco2)c1C,-13,-11,0,-6
O=C1C2=C(SCCS2)C(=O)N1CCCO,.,-13,-3,72*
COC(=O)/C(C#N)=C/N(C)C,25,-1,-13,-18
CCOC(=O)C/C(N)=N/NC(=O)c1ccc(Cl)cc1Cl,-2,-8,-3,-8
Nc1c(C(=O)O)ccc2c1C(=O)c1ccccc1C2=O,11,3,-3,77*
Cc1ccc(C(=O)O/N=C2\CCCc3ccccc32)cc1,8,-59,-4,-4
CCc1cccc(NC(=O)CSc2nc3c(c(=O)[nH]2)CCCC3)c1,.,-2,-2,-8
COc1ccccc1NC(=O)Cn1nnc(-c2ccccc2NC(=O)c2cnccn2)n1,-2,-1,2,28
NC(=S)NC(=O)/C=C/c1ccccc1,41*,1,-4,-9
N#Cc1c(-c2cccnc2)c2c([nH]c1=S)CCCC2,-10,-14,3,33*
CCCCSc1nc(C)cc(C)c1S(=O)(=O)c1ccccc1C,5,-13,5,-13
Cc1ccc(/C=C2/NC(=O)N(Cc3ccc(Br)cc3)C2=O)o1,0,32*,-14,-37
CC(C)(C)c1ccc(-c2nnc(N)o2)cc1,.,-12,-3,-10
COc1ccccc1CNc1nc(-c2cc(C)n(C)c2C)cs1,-14,-15,0,46*
CSc1cccc(NC(=O)CCc2ccccc2)c1,1,3,1,-6
COc1ccc(/C=C/C(=O)Nc2cc(S(=O)(=O)N3CCOCC3)ccc2C)cc1OC,9,0,-11,-7
O=C1C2C3C=CC(C2C(=O)N1c1ccc(O)cc1)C1C2C(=O)N(c4ccc(O)cc4)C(=O)C2C31 (stereo not drawn),3,.,-10,34*
O=C(COc1cc(O)c2c(=O)cc(-c3ccccc3)oc2c1)c1ccc(F)cc1,3,-3,-9,32*
COc1ccc(/C=C2\SC(=N)N(c3nccs3)C2=O)cc1OC,-1,-6,0,-89
COc1ccc(CCC(=O)Nc2ccccc2C(F)(F)F)cc1,.,-11,1,-6
Cc1cccc(C(=O)O/N=C2\CCSc3ccc(C)cc32)c1,-9,-11,-2,94*
Cc1cc(=O)oc2cc(NC(=O)c3cc4ccccc4o3)ccc12,.,2,-23,4
COc1ccc(OC)c(NC(=O)c2ccc(CN3CCOCC3)cc2)c1,0,-17,0,2
C=CCN(C(=O)C1=NN(C2CCS(=O)(=O)C2)C(=O)CC1)c1nc(-c2ccc([N+](=O)[O-])cc2)cs1 (stereo not drawn),-4,3,-15,-17
SMILES,Rad51 HR inh,Mdm2 ligase inh,TbHK1 inh,p47phox inh
O=C1CCc2cc(S(=O)(=O)NC(C(=O)N3CCN(c4ccccn4)CC3)c3ccccc3)ccc2N1 (stereo not drawn),41*,-5,-4,-9
O=C(CSc1nc(C2CCCCC2)n(-c2ccccc2)n1)NCC(F)(F)F,.,.,0,41*
CCOC(=O)C1=C(O)c2ccccc2C(=O)/C1=C\c1ccc(CC)cc1,-1,-1,-5,56*
CCC(C)(C)c1ccc(OCCCC[n+]2ccc(C)cc2)c(C(C)(C)CC)c1,-8,-24,18,33*
Cc1onc(-c2c(Cl)cccc2Cl)c1C(=O)c1ccccc1,10,3,-14,-3
COc1cc(/C=N/NC(=O)Nc2ccccc2)ccc1OC(C)=O,2,-10,2,-1
CCS(=O)(=O)c1ccc(O)c(NC(=O)CC2(CC(=O)O)CCCC2)c1,4,-14,-8,-1
N=C1S/C(=C\c2ccc(-c3cccc(Cl)c3)o2)C(=O)N1c1nccs1,-26,36*,5,18
Cc1cccc(-n2c(O)cnc2Nc2nc(C)cc(C)n2)c1,-8,16,1,40*
